In ChEMBL document CHEMBL1240313, “A clinical drug library screen identifies astemizole as an antimalarial agent” (Nat Chem Biol, 2006):
Activity calls are given as the source filed them. The rule behind the calls is not given here.

Key:
[1] = tested on: Heme; test: Displacement of [3H]astemizole from free heme crystal at 15 uM after 16 hrs by scintillation counting
How it was run: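 [3H]-astemizole (27 Ci/mmol) was incubated in triplicate with a 5 nmol heme crystal seed and 50 µM heme in 0.1 M ammonium acetate, pH 4.8, for 16 h at 37°C. Crystal was pelleted, sonicated, and spun through 1.7 M sucrose at 200,000 × g. The pellet was decrystallized in 50 mM NaOH/2% SDS and counted by scintillation.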

[2] = tested on: Heme; test: Inhibition of heme crystallization after 16 hrs
How it was run: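 Heme crystal extension was seeded with 2.5 nmol heme crystal and run with 50 µM heme in 0.1 M ammonium acetate, pH 4.8, at 37°C for 16 h. Crystal extension was quantified by the differential solubility of free versus crystalline heme in 0.15 M sodium bicarbonate. IC50 came from a four-parameter logistic fit and is given as mean ± s.e.m. of triplicate experiments.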

[3] = tested on: Plasmodium falciparum; test: Antimalarial activity against Plasmodium falciparum ItG assessed as inhibition of parasite growth after 48 to 96 hrs by [3H]hypoxanthine incorporation assay; format: functional, organism-based
How it was run: (§1)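 Synchronized ring-stage parasites in RPMI 1640 with 10% human serum, 0.2% parasitemia and 2-4% hematocrit, were exposed to drug for 48 or 96 h with [3H]-hypoxanthine. Growth was read as radioactive incorporation. IC50 came from a four-parameter logistic fit and is given as mean ± s.e.m. of triplicate experiments.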

[4] = tested on: Plasmodium falciparum; test: Antimalarial activity against Plasmodium falciparum 3D7 assessed as inhibition of parasite growth after 48 to 96 hrs by [3H]hypoxanthine incorporation assay; format: functional, organism-based; how it was run: as §1
[5] = tested on: Plasmodium falciparum; test: Antimalarial activity against Plasmodium falciparum Dd2 assessed as inhibition of parasite growth after 48 to 96 hrs by [3H]hypoxanthine incorporation assay; format: functional, organism-based; how it was run: as §1
[6] = Drug level in hemozoin of Plasmodium falciparum 3D7 at 1.5 uCi after 20 hrs; format: ADME; details: plasmodium falciparum 3d7, 20 h
How it was run: (§2)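 Duplicate 12 mL ring-stage cultures at 5% parasitemia were incubated with 1.5 µCi [3H]-astemizole for 20 h. Erythrocytes were harvested at the trophozoite stage and washed. Hemozoin was extracted by hypotonic lysis and purified by sucrose-cushion ultracentrifugation, then decrystallized in NaOH/SDS and counted by scintillation.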

[7] = Drug level in chloroquine-sensitive Plasmodium falciparum 3D7 culture at 1.5 uCi after 20 hrs; format: ADME; details: plasmodium falciparum 3d7, 20 h
[8] = Drug level in Plasmodium falciparum Dd2 infected erythrocyte lysate at 1.5 uCi after 20 hrs; format: ADME, cell-based
[9] = Drug level in chloroquine-resistant Plasmodium falciparum Dd2 lysate at 1.5 uCi after 20 hrs; format: ADME; details: plasmodium falciparum dd2, 20 h
How it was run: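 Duplicate 12 mL ring-synchronized cultures (RPMI 1640, 10% human serum; 5% parasitemia) incubated 20 h with 1.5 µCi tritiated drug. Trophozoite-stage erythrocytes harvested and washed once. Hemozoin released by hypotonic lysis, then pelleted through 1.7 M sucrose/50 mM Tris-HCl pH 8.0 at 200,000 × g for 15 min. Pellet decrystallized in 50 mM NaOH, 2% SDS; radioactivity read by scintillation counting.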

[10] = Drug level in hemozoin of Plasmodium falciparum Dd2 at 1.5 uCi after 20 hrs; format: ADME; details: plasmodium falciparum dd2, 20 h; how it was run: as §2
[11] = Drug level in chloroquine-sensitive Plasmodium falciparum 3D7 lysate at 1.5 uCi after 20 hrs; format: ADME; details: plasmodium falciparum 3d7, 20 h
[12] = Drug level in chloroquine-sensitive Plasmodium falciparum Dd2 culture at 1.5 uCi after 20 hrs; format: ADME; details: plasmodium falciparum dd2, 20 h
[13] = Drug level in Plasmodium falciparum 3D7 infected erythrocyte lysate at 1.5 uCi after 20 hrs; format: ADME, cell-based
[14] = tested on: Plasmodium falciparum; test: Antiplasmodial activity against Plasmodium falciparum infected in erythrocytes assessed as stabilization of free heme at 0.05 uCi after 16 hrs by scintillation counting; format: functional, organism-based; details: tested as the 3H-labelled form
[15] = tested on: Heme; test: Inhibition of heme crystallization at 7.5 uM after 24 hrs at pH 5.2 - 5.6
[16] = tested on: Plasmodium vinckei; test: Antimalarial activity against chloroquine-sensitive Plasmodium vinckei infected in mice (Mus musculus) assessed as complete cure from parasite infection at 30 mg/m'2, intraperitoneally qd for 4 days administered 2 hrs post infection measured on day 5; format: functional
How it was run: (§3)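 Male C57/BL6 mice (5-6 weeks, 25 ± 2 g) were infected with the P. vinckei Rhodain strain and assessed by the 4-d parasite suppression test. Astemizole tartrate or acetate, or an equal volume of vehicle, was given intraperitoneally or per os. Parasitemia is reported as mean ± s.e.m. Cure meant survival to 30 days post infection with parasitemia cleared and no recrudescence over the next 30 days. Two-tailed Student's t-test was used.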

[17] = tested on: Plasmodium yoelii; test: Antimalarial activity against chloroquine-sensitive Plasmodium yoelii 17X infected in mice (Mus musculus) assessed as complete cure from parasite infection at 300 mg/m'2, perorally daily for 4 days administered 2 hrs post infection measured on day 4; format: functional, organism-based
How it was run: (§4)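 P. yoelii 17X lethal strain was used in male C57/BL6 mice (5-6 weeks, 25 ± 2 g), assessed by the 4-d suppression test. Drug or an equal volume of vehicle was given intraperitoneally or per os. Parasitemia is reported as mean ± s.e.m. Cure meant survival to day 30 with cleared parasitemia and no recrudescence over a further 30 days. Two-tailed t-test was used.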

[18] = tested on: Plasmodium yoelii; test: Antimalarial activity against chloroquine-sensitive Plasmodium yoelii 17X infected in mice (Mus musculus) assessed as complete cure from parasite infection at 15 mg/m'2, intraperitoneal daily for 4 days administered 2 hrs post infection measured on day 5; format: functional, organism-based; how it was run: as §4
[19] = tested on: Plasmodium yoelii; test: Antimalarial activity against chloroquine-sensitive Plasmodium yoelii 17X infected in mice (Mus musculus) assessed as reduction in parasitaemia at 15 mg/m'2, […] administered 2 hrs post infection […]; format: functional
[20] = tested on: Plasmodium vinckei; test: Antimalarial activity against chloroquine-sensitive Plasmodium vinckei infected in mice (Mus musculus) assessed as complete cure from parasite infection at 300 mg/m'2, perorally qd for 4 days administered 2 hrs post infection measured on day 4; format: functional; how it was run: as §3
[21] = tested on: Plasmodium vinckei; test: Antimalarial activity against chloroquine-sensitive Plasmodium vinckei infected in mice (Mus musculus) assessed as reduction in parasitemia at 30 mg/m'2, intraperitoneally […]; format: functional
[22] = tested on: Plasmodium vinckei; test: Antimalarial activity against chloroquine-sensitive Plasmodium vinckei infected in mice (Mus musculus) assessed as reduction in parasitemia at 15 mg/m'2, intraperitoneally […]; format: functional
[23] = tested on: Plasma; test: Metabolic stability in human plasma assessed as desmethylastemizole half life; format: ADME, cell-free
[24] = tested on: Plasmodium vinckei; test: Antimalarial activity against chloroquine-sensitive Plasmodium vinckei infected in mice (Mus musculus) assessed as complete cure from parasite infection at 15 mg/m'2, intraperitoneally qd for 4 days administered 2 hrs post infection measured on day 5; format: functional; how it was run: as §3
[25] = Oral bioavailability in human; format: ADME, organism-based; details: in vivo, read-out: Activity

What does the source list for `OC(c1cc(C(F)(F)F)nc2c(C(F)(F)F)cccc12)C1CCCCN1` (stereo unspecified)?
Activity [1]: inactive; inhibition [2]: inactive

For `Fc1ccc(Cn2c(NC3CCNCC3)nc3ccccc32)cc1` [TECASTEMIZOLE], which IC50 [3] is on record?
The IC50 was 2230 nM.

And the IC50 [4]?
The IC50 was 4480 nM.

What about the IC50 [5] of the same compound?
Its IC50 is 3590 nM.

Which results are given for `COc1ccc(CCN(C)CCCC(C#N)(c2ccc(OC)c(OC)c2)C(C)C)cc1OC` (stereo unspecified)?
Activity [1]: inactive; inhibition [2]: inactive

Which Drug uptake [6] does the source give for `[3H]C([3H])([3H])Oc1ccc(CCN2CCC(Nc3nc4ccccc4n3Cc3ccc(F)cc3)CC2)cc1` [[3H]-ASTEMIZOLE] here?
The Drug uptake was 19656 cpm/uL.

What about the Drug uptake [7] of the same compound?
The Drug uptake was 20.9 cpm/uL.

And the Drug uptake [8]?
The Drug uptake was 144 cpm/uL.

And the Drug uptake [9]?
The Drug uptake was 2598 cpm/uL.

What about the Drug uptake [10] of the same compound?
Its Drug uptake is 21389 cpm/uL.

What about the Drug uptake [11] of the same compound?
The Drug uptake was 2105 cpm/uL.

What about the Drug uptake [12] of the same compound?
The Drug uptake was 17.9 cpm/uL.

What about the Drug uptake [13] of the same compound?
The Drug uptake was 179 cpm/uL.

Which Activity [1] does the source give for `C=C[C@H]1CN2CC[C@H]1C[C@H]2[C@H](O)c1ccnc2ccc(OC)cc12` here?
The Activity was “inactive”.

What about the inhibition [2] of the same compound?
Its inhibition is “inactive”.

With `CCN(CC)CCCC(C)Nc1ccnc2cc(Cl)ccc12` (stereo unspecified) as the compound, how does the Activity [14] read?
Its Activity is “Active”.

What about the Activity ([1]; tested as the 3H-labelled form) of the same compound?
The Activity was “inactive”.

And the inhibition ([15]; tested as the 3H-labelled form)?
Its inhibition is “Active”.

With `C[C@@H]1CC[C@H]2[C@@H](C)C(=O)O[C@@H]3O[C@@]4(C)CC[C@@H]1[C@]32OO4` as the compound, how does the Activity [1] read?
Its Activity is “inactive”.

What about the inhibition [2] of the same compound?
Its inhibition is “inactive”.

Which results are given for `CCN(CC)CCCC(C)Nc1c2ccc(Cl)cc2nc2ccc(OC)cc12` (stereo unspecified)?
Activity [1]: Active; inhibition [2]: Active

For `[3H]c1nc2c([3H])c(Cl)c([3H])c([3H])c2c(N([3H])C([3H])(C([3H])([3H])[3H])C([3H])([3H])C([3H])([3H])C([3H])([3H])N(C([3H])([3H])C([3H])([3H])[3H])C([3H])([3H])C([3H])([3H])[3H])c1[3H]` (stereo unspecified) [[3H]-CHLOROQUINE], which IC50 [2] is on record?
The IC50 was 5740 nM.

With `COc1ccc(CCN2CCC(Nc3nc4ccccc4n3Cc3ccc(F)cc3)CC2)cc1` [ASTEMIZOLE] as the compound, how does the Activity [16] read?
The Activity was “inactive”.

And the Activity [14]?
Its Activity is “Active”.

What about the Activity [17] of the same compound?
The Activity was “Active”.

What about the Activity [18] of the same compound?
Its Activity is “inactive”.

And the IC50 [3]?
Its IC50 is 734 nM.

What about the “inhibition (INH)” value [19] of the same compound?
The value was 44%.

What about the IC50 [4] of the same compound?
The IC50 was 227 nM.

And the IC50 [5]?
Its IC50 is 457 nM.

And the Activity [20]?
Its Activity is “Active”.

What about the “inhibition (INH)” value [21] of the same compound?
Its value is 80%.

What about the inhibition [15] of the same compound?
The inhibition was “Active”.

And the IC50 [2]?
Its IC50 is 12300 nM.

Which Activity [18] does the source give for `Oc1ccc(CCN2CCC(Nc3nc4ccccc4n3Cc3ccc(F)cc3)CC2)cc1` [DESMETHEYLASTEMIZOLE] here?
Its Activity is “inactive”.

What about the IC50 [3] of the same compound?
The IC50 was 56.8 nM.

And the “inhibition (INH)” value [19]?
The value was 40%.

What about the IC50 [4] of the same compound?
The IC50 was 117 nM.

What about the “inhibition (INH)” value [22] of the same compound?
The value was “<=81%”.

And the t1/2 [23]?
The t1/2 was 170 h.

And the Activity [24]?
The Activity was “inactive”.

What about the IC50 [5] of the same compound?
Its IC50 is 106 nM.

What about the bioavailability [25] of the same compound?
The bioavailability was 95%.

And the IC50 [2]?
The IC50 was 8130 nM.

Which results are given for `CC1(C)S[C@@H]2[C@H](NC(=O)[C@H](N)c3ccccc3)C(=O)N2[C@H]1C(=O)O`?
Activity [1]: inactive; inhibition [2]: inactive

Which results are given for `C=C[C@H]1CN2CC[C@H]1C[C@@H]2[C@@H](O)c1ccnc2ccc(OC)cc12`?
Activity [1]: Active; inhibition [2]: Active
